Measured values of several laboratories.
Protocols differ between the studies behind these lines.
Target: Serine/threonine-protein kinase SIK1 (SIK1, Homo sapiens, UniProt P57059)

Compound | assay | system | setting | measurement | value
CC(C)(C)c1nc(-c2cccc(NS(=O)(=O)c3c(F)cccc3F)c2F)c(-c2ccnc(N)n2)s1 | enzyme activity, inhibitor, radiometric | – | 1 µM | remaining activity | 98%
O=C(Nc1cnn(-c2csc(C(=O)NC3COC3)c2)c1)Nc1ccccc1Cl | enzyme activity, inhibitor | – | 5 µM | remaining activity | 102%
Cc1cc(NC(=O)c2cccc3cc(-c4cccc5[nH]nc(N)c45)ccc23)ccc1F | enzyme activity, inhibitor | – | 0.1 µM | activity vs control | 103%
CC(C)(C)c1nc2c(s1)c1nc(N)ncc1c1ccc(NS(=O)(=O)c3c(F)cccc3F)c(F)c12 | enzyme activity, inhibitor, radiometric | – | 1 µM | remaining activity | 90%
CN(CCCC(F)(F)F)c1nccc(-c2cnn3ncccc23)n1 | binding | – | 1 µM | remaining binding | 100%
O=C(Nc1cnn(-c2csc(C(=O)NC3COC3)c2)c1)Nc1c(F)cccc1Cl | enzyme activity, inhibitor | – | 5 µM | remaining activity | 98.3%
CCN1CCN(Cc2ccc(NC(=O)c3ccc(C)c(Oc4ccnc5[nH]ccc45)c3)cc2C(F)(F)F)CC1 | target engagement in cells, inhibitor, chemoproteomics | Huh-7 | 1 µM | inhibition | -51.3%
CC(C)(O)[C@H]1CC[C@H](Nc2ccc3ncc(-c4cccc(C(F)(F)F)c4)n3n2)CC1 | enzyme activity, inhibitor | – | 1 µM | remaining activity | 62.8%
Cc1cnn2ncc(-c3ccnc(N(C)C)n3)c2c1 | binding | – | 1 µM | remaining binding | 100%
Cc1ccc(Nc2nccc(N(C)c3ccc4c(C)n(C)nc4c3)n2)cc1S(N)(=O)=O | enzyme activity, inhibitor | – | 0.3 µM | inhibition | 13%
CN(c1nccc(-c2cnn3ncccc23)n1)C1CC1 | binding | – | 1 µM | remaining binding | 100%
Cc1ccc(C(=O)Nc2ccc(CN3CCN(C)CC3)c(C(F)(F)F)c2)cc1C#Cc1cnc2cccnn12 | enzyme activity, inhibitor | – | 23.5 nM | remaining activity | 57%
COc1cc(Cl)c(C(=O)N[C@@H](CN[C@H]2CC[C@@H](N)CC2)Cc2ccc(C#N)cc2)cc1-c1ccc(CN[C@H](C)c2ccc(C)cc2)o1 | enzyme activity, inhibitor | – | 1 µM | remaining activity | 97%
Cc1cnc(NC2CCOCC2)nc1-n1cnc(C(=O)NC(CN)c2cc(F)cc(Cl)c2)c1 (centres unmarked) | enzyme activity, inhibitor, radiometric | – | 1 µM | remaining activity | 109%
